On the set-up of series [1]: species or system rats. Particulars: rat, in vivo.
A short description of series [2]: Optical characterization of the ELP phase diagram. As to conditions: for Tt (observed transition temperature): 25 μM in PBS, turbidity at 350 nm, ramp 1 °C min−1, maximum first derivative of the curve; for slope of transition temperature vs log10 concentration / y-intercept of transition temperature vs log10 concentration: log-linear regression of Tt vs concentration, 5–100 μM in PBS, mean [95% CI]; for Property at 37 °C: state of the protein polymer at 37 °C (soluble / nanoparticle / coacervate); for temperature of phase separation (Figure 2 legend, approximate): optical density as a function of temperature and concentration. The class given is physicochemical. A digest of the protocol: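 Turbidity (350 nm) of protein polymer solutions in PBS was recorded as a function of temperature across several concentrations. Tt was the maximum of the first derivative of the curve. Observed Tt was reported at 25 μM. Slope and intercept came from log-linear regression, Tt = m Log₁₀[C_ELP] + b. Mean [95% CI].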

A short description of series [3]: Dynamic light scattering: hydrodynamic radius and polydispersity. The class given is physicochemical. As to conditions: DLS; for hydrodynamic radius retained below the transition temperature: 25 μM in PBS (Discussion); for temperature up to which the nanoparticles are stable: 4 to 60 °C in 1 °C increments; for nanoassembly by dynamic light scattering: below the transition temperature; for hydrodynamic radius at 37 °C: filtered through 0.2 μm cellulose acetate. A digest of the protocol:
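Test protein polymers at 25 μM in PBS, passed through 0.2 μm cellulose acetate filters, spun at 4 °C, 1200 rpm to clear air bubbles, and overlaid with mineral oil against evaporation. Hydrodynamic radius and polydispersity were read on a DLS plate reader from 4 to 60 °C in 1 °C steps.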

Series [4] in a line: Negative and cryogenic transmission electron microscopy of nanoparticles. As to conditions: average ± 95% confidence interval. The class given is physicochemical. A digest of the protocol: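 Samples at 25 μM, unfiltered or 0.2 μm filtered. Negative TEM used carbon-coated copper grids, excess wicked off, 2 wt% aqueous uranyl acetate stain, 100 kV. Cryo-TEM used plasma-treated lacey carbon grids plunged into liquid-nitrogen-cooled ethane, 80 kV. Sizes were averaged over three fields (>50 particles/image TEM; 20 cryo-TEM). Bilayer thickness was taken at three points per vesicle circumference. Mean ± 95% CI.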

The text below walks through data of paper PMC4327866 (Journal of controlled release : official journal of the …, 2014).

Several values for one entry are separate records, joined by “and”; a condition that tells them apart may be missing. Equal entries are not always repeated.

With “MDWFKAFYDKVAEKFKEAFGLVPRGS G(VPGAG)192Y [L4F-A192]”, in series [1], the “Plasma clearance, CLp” value came out at 0.37 mL/min; the “Volume of distribution, V0” value came out at 26 mL; the “plasma half-life (approximate)” value was “approximately 1 hr”; the “volume of distribution relative to free L4F peptide” value is on record as “approximately twice”. For the same substance, in series [2], the “Tt (observed transition temperature)” value is 45.8 °C, the “slope of transition temperature vs log10 concentration” value (“slope … vs log10 concentration” for short) is −2.6 °C/log10(μM) and the “y-intercept of transition temperature vs log10 concentration” value (from here on “y-intercept … vs log10 concentration”) is 49.6 °C. For the same substance, the “depression of transition temperature below the parent ELP” value in series [2] (at 25 μM) turned out to be 14 °C. Besides, the “temperature of phase separation / transition temperature” value in series [2] (at 25 μM, optical density, PBS) is “above 47 °C”. For the same substance, in series [2] (PBS), the “Property at 37 °C” value is listed as “nanoparticle”. In series [3], the “hydrodynamic radius retained below the transition temperature” value was 50 nm. For the same substance, in series [3] (25 μM in PBS), the “temperature up to which the nanoparticles are stable” value is 46 °C and the “nanoassembly by dynamic light scattering” value is reported as “form nanoparticles”. For the same substance, in series [3] (25 μM in PBS, 37 °C), the polydispersity is 9 nm; the “hydrodynamic radius at 37 °C” value was 50 nm and ~50 nm. In series [4] (25 μM, 2 % uranyl acetate stain, unfiltered), the “nanoparticle radius, negative TEM, unfiltered” value is given as 41 ± 16 nm. In addition, the “vesicle radius, cryo-TEM, filtered” value in series [4] (25 μM, filtered through 0.2 μm) is 43 ± 17 nm and 43 nm. Besides, the “vesicle radius, cryo-TEM, unfiltered” value in series [4] (25 μM, unfiltered) was 36 ± 13 nm. In series [4] (0.2 um filtered, n = 8), the “membrane thickness, cryo-TEM, filtered” value was 6.8 ± 0.7 nm and 6.8 nm. Besides, the “membrane (wall) thickness, cryo-TEM, unfiltered” value in series [4] (unfiltered, n = 18) was 8.4 ± 1.3 nm and 8.4 nm.

Take “Met-Asp-Trp-Phe-Lys-Ala-Phe-Tyr-Asp-Lys-Val-Ala-Glu-Lys-Phe-Lys-Glu-Ala-Phe-Leu-FITC [Free L4F, reference compound]”: in series [1], the “Plasma clearance, CLp” value was 0.12 mL/min and the “Volume of distribution, V0” value is given as 12 mL.

As for “MDWFKAFYDKVAEKFKEAFGLVPRGS G(VPGVG VPGAG VPGAG)64Y [L4F-V2A192]”, in series [2], the “Tt (observed transition temperature)” value came out at 34.3 °C, the “slope … vs log10 concentration” value is −1.3 °C/log10(μM) and the “y-intercept … vs log10 concentration” value was 36.2 °C. For the same substance, the “temperature of phase separation (Figure 2 legend, approximate)” value in series [2] (PBS) was “about 34 °C”. In addition, the “hydrodynamic radius retained below the transition temperature” value in series [3] worked out at 42 nm. Besides, in series [3] (25 μM in PBS), the “temperature up to which the nanoparticles are stable” value worked out at 34 °C and the “nanoassembly by dynamic light scattering” value was “form nanoparticles”. The “hydrodynamic radius at 37 °C” value in series [3] (25 μM in PBS, 37 °C) is 42 nm and ~50 nm.

Regarding G(VPGAG)192Y [A192], in series [2], the “Tt (observed transition temperature)” value was found to be 61.9 °C, the “slope … vs log10 concentration” value is −9.2 °C/log10(μM) and the “y-intercept … vs log10 concentration” value was found to be 74.9 °C. Besides, in series [2] (PBS), the “temperature of phase separation (Figure 2 legend, approximate)” value is about 60 °C and the “Property at 37 °C” value was “soluble”. Also, the “nanoassembly by dynamic light scattering” value in series [3] (25 μM in PBS) is reported as “do not exhibit any signs of nanoassembly”. For the same substance, the “hydrodynamic radius at 37 °C” value in series [3] (25 μM in PBS, 37 °C) came out at 5 nm.

As for G(VPGVG VPGAG VPGAG)64Y [V2A192], in series [2], the “Tt (observed transition temperature)” value was determined as 47.2 °C, the “slope … vs log10 concentration” value was −5.8 °C/log10(μM) and the “y-intercept … vs log10 concentration” value amounted to 55.9 °C. Moreover, in series [2] (PBS), the “temperature of phase separation (Figure 2 legend, approximate)” value is “around 47 °C” and the “Property at 37 °C” value is on record as “soluble”. Moreover, the “nanoassembly by dynamic light scattering” value in series [3] (25 μM in PBS) is on record as “do not exhibit any signs of nanoassembly”. The “hydrodynamic radius at 37 °C” value in series [3] (25 μM in PBS, 37 °C) is 5 nm.
